One molecule from ChEMBL document CHEMBL4354843, “Structure-Based Design of a Potent and Selective Covalent Inhibitor for SRC Kinase That Targets a P-Loop Cysteine” (J Med Chem, 2020) can be followed below.

For assay [1], the target named is TGF-beta receptor type-2 (Homo sapiens) (UniProt P37173). Description: Binding affinity to wild-type human partial length TGFBR2 (I218 to K567 residues) expressed in bacterial expression system assessed as residual binding level at 1 uM by Kinomescan method relative to control.
The target of assay [2] is Serine/threonine-protein kinase 38 (Homo sapiens) (UniProt Q15208). Put plainly: Binding affinity to wild-type human partial length NDR1 (N33 to E449 residues) expressed in mammalian expression system assessed as residual binding level at 1 uM by Kinomescan method relative to control. The method in brief:
(§1)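 Active-site-directed competition binding panel of 468 kinases (KinomeScan), compound at 1 μM. The read-out is kinase remaining bound, given as a percentage of the DMSO control. […]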

In assay [3] the target is Ribosomal protein S6 kinase alpha-4 (Homo sapiens) (UniProt O75676). Put plainly: Binding affinity to wild-type human partial length C-terminal RPS6KA4 kinase domain 2 (M375 to T705 residues) expressed in mammalian expression system assessed as residual binding level at 1 uM by Kinomescan method relative to control.
Assay [4] concerns the target MAP kinase-interacting serine/threonine-protein kinase 2 (Homo sapiens) (UniProt Q9HBH9). Put plainly: Binding affinity to wild-type human partial length MKNK2 (G63 to S388 residues) expressed in mammalian expression system assessed as residual binding level at 1 uM by Kinomescan method relative to control. In a few lines:
as §1

The target in assay [5] is Serine/threonine-protein kinase SIK3 (Homo sapiens) (UniProt Q9Y2K2). Description: Binding affinity to wild-type human partial length QSK (A90 to L395 residues) expressed in mammalian expression system assessed as residual binding level at 1 uM by Kinomescan method relative to control. In a few lines: as §1
Assay [6] concerns the target Mitogen-activated protein kinase 4 (Homo sapiens) (UniProt P31152). Description: Binding affinity to wild-type human partial length ERK4 (M1 to L365 residues) expressed in bacterial expression system assessed as residual binding level at 1 uM by Kinomescan method relative to control.
Assay [7] has as its target Death-associated protein kinase 1 (Homo sapiens) (UniProt P53355). Description: Binding affinity to wild-type human partial length DAPK1 (M1 to F296 residues) expressed in bacterial expression system assessed as residual binding level at 1 uM by Kinomescan method relative to control.
In assay [8] the target is Angiopoietin-1 receptor (Homo sapiens) (UniProt Q02763). Put plainly: Binding affinity to wild-type human partial length TIE2 (N804 to T1112 residues) expressed in bacterial expression system assessed as residual binding level at 1 uM by Kinomescan method relative to control.
The subject of assay [9] is Mast/stem cell growth factor receptor Kit (Homo sapiens), P10721 [D816H]. Description: Binding affinity to human partial length KIT D816H mutant (I571 to D952 residues) expressed in mammalian expression system assessed as residual binding level at 1 uM by Kinomescan method relative to control. In a few lines: (§2)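 KinomeScan active site-directed competition binding panel (468 kinases), compound tested at 1 μM. Result expressed as remaining kinase signal versus DMSO control (percent of control).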

Assay [10] addresses Phosphatidylinositol 4,5-bisphosphate 3-kinase catalytic subunit gamma isoform (Homo sapiens) (UniProt P48736). Put plainly: Binding affinity to wild-type human partial length PIK3CG (S144 to A1102 residues) expressed in mammalian expression system assessed as residual binding level at 1 uM by Kinomescan method relative to control.
Assay [11] addresses Mitogen-activated protein kinase kinase kinase 7 (Homo sapiens) (UniProt O43318). Description: Binding affinity to wild-type human partial length TAK1 (M1 to Q303 residues) expressed in mammalian expression system assessed as residual binding level at 1 uM by Kinomescan method relative to control. The method in brief:
(§3)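 Active site-directed competition binding panel (KinomeScan, 468 kinases). Test compound at 1 μM. Read-out is kinase binding remaining versus DMSO control, expressed as percent of control. Scores above 35% are treated as weak binding.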

For assay [12], the system named is Epidermal growth factor receptor (Homo sapiens), P00533 [G719S]. Put plainly: Binding affinity to human partial length EGFR G719S mutant (R669 to V1011 residues) expressed in bacterial expression system assessed as residual binding level at 1 uM by Kinomescan method relative to control. In a few lines: as §2
Assay [13] addresses Cyclin-dependent kinase-like 5 (Homo sapiens) (UniProt O76039). Put plainly: Binding affinity to wild-type human partial length CDKL5 (M1 to S337 residues) expressed in mammalian expression system assessed as residual binding level at 1 uM by Kinomescan method relative to control.
Assay [14] concerns Serine/threonine-protein kinase B-raf (Homo sapiens), P15056 [V600E]. Put plainly: Binding affinity to human partial length BRAF V600E mutant (S429 to E741 residues) expressed in mammalian expression system assessed as residual binding level at 1 uM by Kinomescan method relative to control. In a few lines:
as §2

For assay [15], the target named is Maternal embryonic leucine zipper kinase (Homo sapiens) (UniProt Q14680). Put plainly: Binding affinity to wild-type human full length MELK (M1 to V651 residues) expressed in bacterial expression system assessed as residual binding level at 1 uM by Kinomescan method relative to control. In a few lines: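 Active-site-directed competition binding panel (KinomeScan) covering 468 kinases. Test agent was screened at 1 μM. The read-out is the remaining kinase signal expressed relative to a DMSO control. Scores above 35%, taken as weak binding, were not reported.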

Assay [16] deals with Proto-oncogene tyrosine-protein kinase receptor Ret (Homo sapiens), P07949 [V804L]. Description: Binding affinity to human partial length RET V804L mutant (E713 to D1014 residues) expressed in bacterial expression system assessed as residual binding level at 1 uM by Kinomescan method relative to control. In a few lines: as §2
Assay [17] deals with Serine/threonine-protein kinase Sgk3 (Homo sapiens) (UniProt Q96BR1). Description: Binding affinity to wild-type human partial length SGK3 (M119 to L496 residues) expressed in mammalian expression system assessed as residual binding level at 1 uM by Kinomescan method relative to control. The method in brief:
as §3

In assay [18] the target is Interferon-induced, double-stranded RNA-activated protein kinase (Homo sapiens) (UniProt P19525). Put plainly: Binding affinity to wild-type human partial length PRKR (F247 to C551 residues) expressed in bacterial expression system assessed as residual binding level at 1 uM by Kinomescan method relative to control.
In assay [19] the target is Serine/threonine-protein kinase PAK 6 (Homo sapiens) (UniProt Q9NQU5). Description: Binding affinity to wild-type human partial length PAK6 (N298 to C681 residues) expressed in bacterial expression system assessed as residual binding level at 1 uM by Kinomescan method relative to control. The method in brief: as §1
The target of assay [20] is Uncharacterized serine/threonine-protein kinase SBK3 (Homo sapiens) (UniProt P0C264). Put plainly: Binding affinity to wild-type human partial length SgK110 (L22 to R329 residues) expressed in bacterial expression system assessed as residual binding level at 1 uM by Kinomescan method relative to control. In a few lines:
as §3

Assay [21] concerns Tyrosine-protein kinase ABL1 (Homo sapiens), P00519 [Q252H]. Put plainly: Binding affinity to human phosphorylated ABL1 Q252H mutant expressed in mammalian expression system assessed as residual binding level at 1 uM by Kinomescan method relative to control. In a few lines:
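Active-site-directed KinomeScan competition binding panel covering 468 kinases, compound tested at 1 μM. Each readout is the kinase signal remaining with compound, expressed as a percentage of the DMSO control. […]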

SMILES strings stand for the structures.

Sequence of Uncharacterized serine/threonine-protein kinase SBK3 (Homo sapiens) (P0C264 whole entry, the tested form may be a part): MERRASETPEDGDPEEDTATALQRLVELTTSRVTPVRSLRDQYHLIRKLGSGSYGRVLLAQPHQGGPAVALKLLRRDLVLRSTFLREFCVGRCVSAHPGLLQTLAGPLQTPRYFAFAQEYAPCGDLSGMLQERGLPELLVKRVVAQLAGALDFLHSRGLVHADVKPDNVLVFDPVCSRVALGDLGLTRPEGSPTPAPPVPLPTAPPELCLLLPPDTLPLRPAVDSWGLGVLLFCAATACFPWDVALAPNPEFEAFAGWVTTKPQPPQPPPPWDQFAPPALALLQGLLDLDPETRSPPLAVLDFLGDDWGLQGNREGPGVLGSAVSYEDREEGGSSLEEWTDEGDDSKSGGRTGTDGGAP
Sequence of Cyclin-dependent kinase-like 5 (Homo sapiens) (O76039 whole entry, the tested form may be a part): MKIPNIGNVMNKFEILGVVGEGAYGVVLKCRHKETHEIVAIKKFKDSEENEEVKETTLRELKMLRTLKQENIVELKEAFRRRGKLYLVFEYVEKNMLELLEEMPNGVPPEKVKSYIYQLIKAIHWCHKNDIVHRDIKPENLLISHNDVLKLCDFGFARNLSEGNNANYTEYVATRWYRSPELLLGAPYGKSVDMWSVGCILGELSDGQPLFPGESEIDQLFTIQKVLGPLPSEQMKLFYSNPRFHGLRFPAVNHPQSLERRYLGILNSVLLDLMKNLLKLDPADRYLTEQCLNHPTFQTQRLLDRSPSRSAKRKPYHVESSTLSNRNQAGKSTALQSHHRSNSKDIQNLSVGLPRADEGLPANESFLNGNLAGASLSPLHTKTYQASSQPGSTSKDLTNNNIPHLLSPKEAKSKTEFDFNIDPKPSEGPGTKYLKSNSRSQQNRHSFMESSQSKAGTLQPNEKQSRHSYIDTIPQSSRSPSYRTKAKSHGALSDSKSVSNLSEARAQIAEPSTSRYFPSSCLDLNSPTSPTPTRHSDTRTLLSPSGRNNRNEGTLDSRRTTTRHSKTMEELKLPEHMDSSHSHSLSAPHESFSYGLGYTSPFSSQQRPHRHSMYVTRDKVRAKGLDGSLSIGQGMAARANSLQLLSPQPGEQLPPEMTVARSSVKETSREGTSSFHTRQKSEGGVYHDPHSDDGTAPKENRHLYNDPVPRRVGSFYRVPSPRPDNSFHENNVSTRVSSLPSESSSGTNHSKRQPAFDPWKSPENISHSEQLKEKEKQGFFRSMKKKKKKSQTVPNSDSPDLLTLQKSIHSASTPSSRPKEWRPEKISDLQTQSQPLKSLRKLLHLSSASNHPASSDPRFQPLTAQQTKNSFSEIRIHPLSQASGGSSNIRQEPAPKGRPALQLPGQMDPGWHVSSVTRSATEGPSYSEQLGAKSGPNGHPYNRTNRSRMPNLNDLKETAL
Sequence of Serine/threonine-protein kinase Sgk3 (Homo sapiens) (Q96BR1 whole entry, the tested form may be a part): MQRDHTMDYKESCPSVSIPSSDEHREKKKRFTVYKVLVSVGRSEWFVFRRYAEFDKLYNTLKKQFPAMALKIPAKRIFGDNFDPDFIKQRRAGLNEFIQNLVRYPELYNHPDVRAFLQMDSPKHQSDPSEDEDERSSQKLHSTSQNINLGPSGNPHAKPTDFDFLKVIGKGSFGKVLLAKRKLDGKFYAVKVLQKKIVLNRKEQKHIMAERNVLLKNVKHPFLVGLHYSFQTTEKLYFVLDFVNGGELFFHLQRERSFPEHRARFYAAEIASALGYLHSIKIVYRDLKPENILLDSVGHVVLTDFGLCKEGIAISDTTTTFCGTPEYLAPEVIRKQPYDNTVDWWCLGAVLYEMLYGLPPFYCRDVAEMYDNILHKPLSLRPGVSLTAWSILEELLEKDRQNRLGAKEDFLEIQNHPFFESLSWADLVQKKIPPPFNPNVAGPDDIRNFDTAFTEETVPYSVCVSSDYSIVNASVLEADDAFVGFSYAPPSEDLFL
Sequence of Serine/threonine-protein kinase PAK 6 (Homo sapiens) (Q9NQU5 whole entry, looked up, the tested form may be a part): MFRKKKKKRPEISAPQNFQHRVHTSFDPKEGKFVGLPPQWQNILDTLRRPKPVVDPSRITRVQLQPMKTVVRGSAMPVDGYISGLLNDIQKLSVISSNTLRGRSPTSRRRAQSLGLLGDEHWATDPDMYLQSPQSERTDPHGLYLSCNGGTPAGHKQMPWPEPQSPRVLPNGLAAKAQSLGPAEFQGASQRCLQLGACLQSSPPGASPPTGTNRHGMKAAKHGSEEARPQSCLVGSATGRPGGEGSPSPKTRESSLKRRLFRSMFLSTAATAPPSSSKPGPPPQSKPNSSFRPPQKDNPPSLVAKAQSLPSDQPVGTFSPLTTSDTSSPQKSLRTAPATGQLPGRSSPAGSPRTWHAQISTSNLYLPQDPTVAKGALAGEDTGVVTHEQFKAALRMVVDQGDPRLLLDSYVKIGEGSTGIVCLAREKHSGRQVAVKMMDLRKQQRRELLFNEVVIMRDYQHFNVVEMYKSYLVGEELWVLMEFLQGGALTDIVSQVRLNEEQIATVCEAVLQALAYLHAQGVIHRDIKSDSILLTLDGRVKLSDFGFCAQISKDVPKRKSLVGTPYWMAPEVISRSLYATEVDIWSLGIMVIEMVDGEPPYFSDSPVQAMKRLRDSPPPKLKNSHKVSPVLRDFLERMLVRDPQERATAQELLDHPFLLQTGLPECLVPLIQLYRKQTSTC
Sequence of Maternal embryonic leucine zipper kinase (Homo sapiens) (Q14680 whole entry, looked up, the tested form may be a part): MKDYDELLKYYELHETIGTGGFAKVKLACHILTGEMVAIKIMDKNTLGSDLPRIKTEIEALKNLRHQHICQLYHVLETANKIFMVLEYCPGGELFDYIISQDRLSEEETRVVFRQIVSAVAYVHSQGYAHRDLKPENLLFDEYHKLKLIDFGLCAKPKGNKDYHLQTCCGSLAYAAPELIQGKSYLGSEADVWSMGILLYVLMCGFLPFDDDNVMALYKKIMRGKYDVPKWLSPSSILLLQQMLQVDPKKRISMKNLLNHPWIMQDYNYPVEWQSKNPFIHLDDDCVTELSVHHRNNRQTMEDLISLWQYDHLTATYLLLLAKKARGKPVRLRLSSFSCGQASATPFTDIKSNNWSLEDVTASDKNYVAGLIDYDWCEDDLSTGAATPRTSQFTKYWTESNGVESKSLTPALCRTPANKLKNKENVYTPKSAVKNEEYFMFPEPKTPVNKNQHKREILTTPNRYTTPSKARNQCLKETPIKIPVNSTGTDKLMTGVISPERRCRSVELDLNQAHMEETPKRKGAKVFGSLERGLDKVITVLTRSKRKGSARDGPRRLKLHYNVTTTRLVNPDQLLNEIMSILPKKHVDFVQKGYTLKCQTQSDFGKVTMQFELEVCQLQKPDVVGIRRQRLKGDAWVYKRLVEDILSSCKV
Sequence of Proto-oncogene tyrosine-protein kinase receptor Ret (Homo sapiens), P07949 [V804L] (P07949 whole entry V804L, the tested form may be a part): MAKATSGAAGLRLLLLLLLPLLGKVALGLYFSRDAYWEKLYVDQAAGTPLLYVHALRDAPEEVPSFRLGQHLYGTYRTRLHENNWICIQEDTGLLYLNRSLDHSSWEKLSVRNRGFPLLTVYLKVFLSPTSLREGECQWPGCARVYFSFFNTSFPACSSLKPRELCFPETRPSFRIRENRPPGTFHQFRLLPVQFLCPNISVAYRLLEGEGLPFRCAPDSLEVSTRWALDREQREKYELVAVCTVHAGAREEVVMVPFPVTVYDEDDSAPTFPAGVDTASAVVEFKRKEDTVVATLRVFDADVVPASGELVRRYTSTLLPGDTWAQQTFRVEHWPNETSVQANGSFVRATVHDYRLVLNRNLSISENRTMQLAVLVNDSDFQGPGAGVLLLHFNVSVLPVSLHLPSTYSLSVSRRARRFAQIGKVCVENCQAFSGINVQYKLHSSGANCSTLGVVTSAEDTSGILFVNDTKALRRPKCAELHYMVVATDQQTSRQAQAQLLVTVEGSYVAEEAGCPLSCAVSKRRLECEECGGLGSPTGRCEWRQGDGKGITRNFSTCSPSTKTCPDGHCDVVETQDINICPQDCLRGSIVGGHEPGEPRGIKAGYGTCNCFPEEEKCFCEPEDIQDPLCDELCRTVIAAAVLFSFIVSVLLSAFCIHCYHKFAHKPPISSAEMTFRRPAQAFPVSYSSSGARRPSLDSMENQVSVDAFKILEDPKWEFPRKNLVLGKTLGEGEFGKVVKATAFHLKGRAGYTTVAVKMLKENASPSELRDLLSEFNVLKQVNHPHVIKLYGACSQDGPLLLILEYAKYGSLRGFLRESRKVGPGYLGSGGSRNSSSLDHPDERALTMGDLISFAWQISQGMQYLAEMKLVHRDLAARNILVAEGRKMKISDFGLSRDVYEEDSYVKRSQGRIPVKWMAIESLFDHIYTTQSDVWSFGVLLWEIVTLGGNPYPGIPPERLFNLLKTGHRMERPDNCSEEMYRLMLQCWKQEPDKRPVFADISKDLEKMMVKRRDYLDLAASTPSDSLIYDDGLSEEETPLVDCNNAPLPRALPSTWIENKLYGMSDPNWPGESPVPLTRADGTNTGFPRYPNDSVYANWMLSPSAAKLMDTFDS
Sequence of Ribosomal protein S6 kinase alpha-4 (Homo sapiens) (O75676 whole entry, looked up, the tested form may be a part): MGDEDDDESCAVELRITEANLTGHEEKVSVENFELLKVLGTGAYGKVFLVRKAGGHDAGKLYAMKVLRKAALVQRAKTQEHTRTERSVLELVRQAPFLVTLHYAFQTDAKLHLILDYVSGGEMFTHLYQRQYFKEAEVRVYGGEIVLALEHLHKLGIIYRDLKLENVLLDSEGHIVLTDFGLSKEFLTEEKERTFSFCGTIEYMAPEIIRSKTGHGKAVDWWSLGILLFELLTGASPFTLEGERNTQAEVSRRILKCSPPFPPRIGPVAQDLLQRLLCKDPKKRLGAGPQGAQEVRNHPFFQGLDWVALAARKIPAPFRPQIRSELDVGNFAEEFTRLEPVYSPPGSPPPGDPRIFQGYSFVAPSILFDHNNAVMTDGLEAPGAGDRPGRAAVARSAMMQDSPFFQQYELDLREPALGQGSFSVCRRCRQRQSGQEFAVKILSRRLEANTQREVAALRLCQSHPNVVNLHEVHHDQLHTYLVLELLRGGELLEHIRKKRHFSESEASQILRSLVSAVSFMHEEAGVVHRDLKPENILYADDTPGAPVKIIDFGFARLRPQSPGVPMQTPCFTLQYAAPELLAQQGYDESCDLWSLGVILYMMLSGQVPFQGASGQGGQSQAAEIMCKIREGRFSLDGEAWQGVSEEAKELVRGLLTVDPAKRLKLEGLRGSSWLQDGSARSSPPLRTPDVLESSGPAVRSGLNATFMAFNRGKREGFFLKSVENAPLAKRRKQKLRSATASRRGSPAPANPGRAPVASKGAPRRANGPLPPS

Regarding `C=CC(=O)Nc1ccccc1Nc1nc(Nc2ccc(N3CCN(C)CC3)cc2)ncc1C(=O)Nc1c(C)cccc1Cl`, the Activity in assay [1] turned out to be 100%; in [2], 90%; in [3], 100%; in [4], 97%; in [5], 69%; in assay [6], 100%. Also, the Activity in [7] came out at 100%; in assay [8], 100%; in [9], 41%; in assay [10], 100%; in assay [11] it was 99%; in assay [12] it was 95%. Also, the Activity was 100% in [13]; 100% in [14]; 100% in [15]; 100% in assay [16]; 86% in assay [17]; 100% in [18]. The Activity was 81% in assay [19], 60% in assay [20] and 0.7% in assay [21].
